What was measured:
[1] = Evaluated for antisickling activity, and initial HbS concentration was reported, values from different experiments (no. of runs=2); assay type: functional
How it was run: (§1)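 Hofrichter-type antigelling assay: the compound was made up as its sodium salt (0.18 M stock) in 0.15 M phosphate buffer, pH 7.4, with sodium bicarbonate. It was diluted with buffer and added to HbS (about 35 g % in 0.15 M phosphate), then dithionite (1.06 M stock) was added and the EPR tubes were sealed. Final drug levels were 5, 10, 20 and 40 mM. Initial HbS (g/dL) is the level after drug and dithionite addition, the same in all six tubes of a run.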

[2] = Control value of dHbS(no. of runs=2); assay type: functional
How it was run: (§2)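 Deoxy-HbS control tube with buffer in place of the compound: HbS in 0.15 M phosphate was deoxygenated with dithionite (1.06 M stock) in a sealed EPR tube. It was spun with each run's set of six tubes, alongside four drug tubes and a 40 mM phenylalanine standard. The value is the HbS solubility in g/dL, used as the denominator of the solubility ratio.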

[3] = Evaluated for antisickling activity, and ratio was calculated as solubility HbS (g/dL) / solubility HbS control(g/dL) at a concentration of 10 mM; assay type: functional
How it was run: (§3)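 Hofrichter-type antigelling assay. Acids were dissolved as sodium salts (sodium bicarbonate) at 0.18 M stock in 0.15 M phosphate, pH 7.4. Aliquots went into HbS (stock around 35 g%) with dithionite as deoxygenant; EPR tubes were sealed and spun. Final drug was 5, 10, 20 and 40 mM. Each six-tube run held a buffer-only deoxy-HbS control and a 40 mM phenylalanine standard. Ratio = soluble HbS with drug / control (g/dL).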

[4] = Evaluated for antisickling activity, and ratio was calculated as solubility HbS (g/dL) / solubility HbS control(g/dL) at a concentration of 20 mM; assay type: functional; how it was run: as §3
[5] = Evaluated for antisickling activity, and ratio was calculated as solubility HbS (g/dL) / solubility HbS control(g/dL) at a concentration of 5 mM; assay type: functional; how it was run: as §3
[6] = Evaluated for antisickling activity, and ratio was calculated as solubility HbS compound (g/dL) / solubility HbS control(g/dL) at a concentration of 40 mM; assay type: functional; how it was run: as §3
[7] = Evaluated for antisickling activity, and initial HbS concentration was reported, values from different experiments (no. of runs=1); assay type: functional; how it was run: as §1
[8] = Control value of dHbS(no. of runs=1); assay type: functional; how it was run: as §2
[9] = Compound was evaluated for antisickling activity, and initial HbS concentration was reported, values from different experiments (no. of runs=1); assay type: functional; how it was run: as §1
[10] = Control value of dHbS (no. of runs=2); assay type: functional; how it was run: as §2
[11] = Compound was evaluated for antisickling activity, and initial HbS concentration was reported, values from different experiments (no. of runs=3); assay type: functional; how it was run: as §1
[12] = Control value of dHbS(no. of runs=3); assay type: functional; how it was run: as §2
[13] = Control value of dHbS (no. of runs=1); assay type: functional; how it was run: as §2
[14] = Compound was evaluated for antisickling activity, and initial HbS concentration was reported, values from different experiments (no. of runs=1)
[15] = Compound was evaluated for antisickling activity, and ratio was calculated as solubility HbS compound (g/dL) / solubility HbS control(g/dL) at a concentration of 40 mM (for 173 assays); assay type: functional
How it was run: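 Phenylalanine reference standard at 40 mM, included in every six-tube set of the sealed-tube dithionite-deoxygenated HbS sedimentation solubility assay, pH 7.4 phosphate. Ratio = soluble HbS with Phe / soluble HbS in the buffer control (g/dL). Reported as mean and standard deviation over 173 assays.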

Row | Structure (SMILES) | Concentration [1] [g/dL] | Control value [2] [g/dL] | Ratio [3] | Ratio [4] | Ratio [5] | Ratio [6] | Concentration [7] [g/dL] | Control value [8] [g/dL] | Concentration [9] [g/dL] | Control value [10] [g/dL] | Concentration [11] [g/dL] | Control value [12] [g/dL] | Control value [13] [g/dL] | Concentration [14] [g/dL] | Ratio [15]
1 | O=C(O)c1ccccc1OC(=O)C1CCCN1C(=O)CCC(O)c1ccccc1 (stereo unspecified) | 24.5 | 17.6 | 0.98 | 1 | 0.99 | 1.15 |  |  |  |  |  |  |  |  | 
2 | O=C(O)COc1cc(NC(=O)c2ccccc2)cc(C(=O)O)c1 | 23.8 | 17.4 | 1.09 | 1.16 | 1.06 | 1.37 |  |  |  |  |  |  |  |  | 
3 | CCCCCCCC(=O)Nc1cc(OCC(=O)O)cc(C(=O)O)c1 |  |  | 1.1 | 1.23 | 1.04 | 1.43 | 24.3 | 16.3 |  |  |  |  |  |  | 
4 | O=C(O)c1ccccc1OC(=O)C1CCCN1C(=O)CCc1ccccc1 (stereo unspecified) |  |  | 0.988 | 0.983 |  | 0.951 |  |  | 23.4 |  |  |  |  |  | 
5 | O=C(O)c1ccccc1OC(=O)C1CCCN1C(=O)Cc1ccccc1 (stereo unspecified) |  |  | 1.03 | 1.05 | 1.03 | 1.15 | 24.6 | 17.1 |  |  |  |  |  |  | 
6 | O=C(O)COc1cc(NC(=O)c2ccc(Br)cc2)cc(C(=O)O)c1 |  |  | 1.08 | 1.24 | 1.02 | 1.32 | 24 | 17.4 |  |  |  |  |  |  | 
7 | O=C(O)C1CCCN1C(=O)Cc1ccccc1 (stereo unspecified) | 24.5 |  | 1.01 | 1.06 | 1 | 1.13 |  |  |  | 17.6 |  |  |  |  | 
8 | O=C(O)c1ccccc1OC(=O)C1CCCN1C(=O)COc1ccccc1 (stereo unspecified) |  |  | 1.02 | 1.02 | 0.987 | 1.08 | 24 | 17.1 |  |  |  |  |  |  | 
9 | CC(C)(Oc1ccc(CCNC(=O)c2ccc(Cl)cc2)cc1)C(=O)O |  |  | 0.932 | 0.981 | 0.954 | 1.2 |  |  |  |  | 24.8 | 18.2 |  |  | 
10 | O=C(O)COc1cc(NC(=O)c2ccc(Cl)cc2)cc(C(=O)O)c1 |  |  | 1.16 | 1.34 | 1.07 | 1.38 |  |  |  |  |  |  | 17.1 | 24 | 
11 | N[C@@H](Cc1ccccc1)C(=O)O | 24.5 | 17.3 | 1.05 | 1.09 | 1.04 | 1.18 |  |  |  |  |  |  |  |  | 1.18
12 | CCC(=O)Nc1cc(OCC(=O)O)cc(C(=O)O)c1 |  |  | 1.03 | 1.07 | 1 | 1.15 | 24.3 | 16.6 |  |  |  |  |  |  | 
13 | CC(C)(C)CC(=O)N1CCCC1C(=O)Oc1ccccc1C(=O)O (stereo unspecified) | 28.3 | 17.6 | 1.02 | 0.995 | 0.991 | 1.05 |  |  |  |  |  |  |  |  | 
14 | O=C(O)c1ccccc1OC(=O)C1CCCN1C(=O)c1ccccc1 (stereo unspecified) | 24.5 | 17.2 | 1 | 1.01 | 0.999 | 1.03 |  |  |  |  |  |  |  |  | 
15 | CC(C)(C)C(=O)N1CCCC1C(=O)O (stereo unspecified) |  |  | 1.05 | 1.05 | 1.03 | 1.07 | 22.9 | 16.1 |  |  |  |  |  |  | 
16 | O=C(O)COc1cc(NC(=O)c2ccc(Cl)c(Cl)c2)cc(C(=O)O)c1 |  |  | 1.19 | 1.35 | 1.09 | 1.45 |  |  |  |  | 24.8 | 16.9 |  |  | 
17 | CC(C)(C)C(=O)N1CCCC1C(=O)Oc1ccccc1C(=O)O (stereo unspecified) |  |  | 1 | 1.03 | 0.993 | 1.08 | 22.9 | 16.5 |  |  |  |  |  |  | 
